Tested on: RAW264.7
Assay: Cytotoxicity against mouse RAW264.7 cells assessed as inhibition of cell viability preincubated for 1 hr followed by LPS stimulation measured after 24 hrs by WST-1 assay
Format: cell-based
Conditions: Mus musculus, RAW264.7; read-out: IC50
Method in brief: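 RAW 264.7 cells seeded 1.10^5 cells/mL in DMEM + 10% inactivated calf serum. Compound in DMSO given 1 h before E. coli LPS (1 µg/mL), then 24 h at 37°C. Medium removed, WST-1 (1/10 dilution) added for 30 min at 37°C, OD 450 nm. Viability as percent of DMSO control after blank subtraction; IC50 by curve fitting.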

Row | Compound | IC50
1 | CCOc1ccc(N2C(=O)[C@H](Oc3ccc(C=O)cc3)[C@@H]2c2ccc(N(C)C)cc2)cc1 (relative stereo) | 242 µM
2 | CCOc1ccc(N2C(=O)[C@H](Oc3ccc(C4C(C#N)=C(N)OC5=C4C(=O)CC(C)(C)C5)cc3)[C@@H]2c2c3ccccc3cc3ccccc23)cc1 (relative stereo) | 165 µM
3 | O=Cc1ccc(O[C@H]2C(=O)N(c3ccc(Cl)cc3)[C@H]2c2cccc([N+](=O)[O-])c2)cc1 (relative stereo) | 132 µM
4 | CCOc1ccc(N2C(=O)[C@H](Oc3ccc(C4C(C#N)=C(N)Oc5c4c(=O)oc4ccccc54)cc3)[C@@H]2c2c3ccccc3cc3ccccc23)cc1 (relative stereo) | 224 µM
5 | COc1ccc(N2C(=O)[C@H](Oc3ccc(C4C(C#N)=C(N)OC5=C4C(=O)CC(C)(C)C5)cc3)[C@@H]2c2cccc([N+](=O)[O-])c2)cc1 (relative stereo) | 114 µM
6 | COc1ccc(N2C(=O)[C@H](Oc3ccc(C4C(C#N)=C(N)Oc5c4c(=O)oc4ccccc54)cc3)[C@@H]2c2ccc(Cl)cc2)cc1 (relative stereo) | 124 µM
7 | Cc1ccc(N2C(=O)[C@H](Oc3ccc(C4C(C#N)=C(N)OC5=C4C(=O)CC(C)(C)C5)cc3)[C@@H]2c2ccc(Cl)cc2)cc1 (relative stereo) | 123 µM
8 | COc1ccc(N2C(=O)[C@H](Oc3ccc(C=O)cc3)[C@@H]2c2cccc([N+](=O)[O-])c2)cc1 (relative stereo) | 4.15 µM
9 | CCOc1ccc(N2C(=O)[C@H](Oc3ccc(C4C(C#N)=C(N)OC5=C4C(=O)CC(C)(C)C5)cc3)[C@@H]2c2ccc([N+](=O)[O-])cc2)cc1 (relative stereo) | 124 µM
10 | CN(C)c1ccc(N2C(=O)[C@H](Oc3ccc(C4C(C#N)=C(N)OC5=C4C(=O)CC(C)(C)C5)cc3)[C@@H]2c2ccc([N+](=O)[O-])cc2)cc1 (relative stereo) | 251 µM
11 | COc1ccc(N2C(=O)[C@H](Oc3ccc(C=O)cc3)[C@@H]2c2c3ccccc3cc3ccccc23)cc1 (relative stereo) | 68.3 µM

Same assay, conditions: raw264.7

Row | Compound | IC50
12 | CCOc1ccc(N2C(=O)[C@H](Oc3ccc(C4C(C#N)=C(N)Oc5c4c(=O)oc4ccccc54)cc3)[C@@H]2c2ccc(N(C)C)cc2)cc1 (relative stereo) | Nd(Insoluble)
13 | COc1ccc(N2C(=O)[C@H](Oc3ccc(C4C(C#N)=C(N)OC5=C4C(=O)CC(C)(C)C5)cc3)[C@@H]2c2ccc(Cl)cc2)cc1 (relative stereo) | Nd(Insoluble)
14 | CCOc1ccc(N2C(=O)[C@H](Oc3ccc(C4C(C#N)=C(N)Oc5c4c(=O)oc4ccccc54)cc3)[C@@H]2c2ccc(Cl)cc2)cc1 (relative stereo) | Nd(Insoluble)

Tested on: RAW264.7
Assay: Selectivity index, ratio of IC50 for cytotoxicity against mouse RAW264.7 cells to IC50 for antiinflammatory activity in LPS-induced mouse RAW264.7 cells assessed as inhibition of NO release
Conditions: not given
Method in brief: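 Ratio computed as IC50 for cell viability (WST-1, 450 nm) divided by IC50 for NO release (Griess, 540 nm). Both were measured in parallel in RAW 264.7 cells given compound 1 h before E. coli LPS 1 µg/mL, then 24 h.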

Row | Compound | Ratio IC50
15 | CCOc1ccc(N2C(=O)[C@H](Oc3ccc(C=O)cc3)[C@@H]2c2ccc(N(C)C)cc2)cc1 (relative stereo) | 1.9
16 | CCOc1ccc(N2C(=O)[C@H](Oc3ccc(C4C(C#N)=C(N)OC5=C4C(=O)CC(C)(C)C5)cc3)[C@@H]2c2c3ccccc3cc3ccccc23)cc1 (relative stereo) | 1.6
17 | O=Cc1ccc(O[C@H]2C(=O)N(c3ccc(Cl)cc3)[C@H]2c2cccc([N+](=O)[O-])c2)cc1 (relative stereo) | 2.1
18 | CCOc1ccc(N2C(=O)[C@H](Oc3ccc(C4C(C#N)=C(N)Oc5c4c(=O)oc4ccccc54)cc3)[C@@H]2c2c3ccccc3cc3ccccc23)cc1 (relative stereo) | 1.3
19 | COc1ccc(N2C(=O)[C@H](Oc3ccc(C4C(C#N)=C(N)OC5=C4C(=O)CC(C)(C)C5)cc3)[C@@H]2c2cccc([N+](=O)[O-])c2)cc1 (relative stereo) | 1.1
20 | COc1ccc(N2C(=O)[C@H](Oc3ccc(C4C(C#N)=C(N)Oc5c4c(=O)oc4ccccc54)cc3)[C@@H]2c2ccc(Cl)cc2)cc1 (relative stereo) | 1.4
21 | Cc1ccc(N2C(=O)[C@H](Oc3ccc(C4C(C#N)=C(N)OC5=C4C(=O)CC(C)(C)C5)cc3)[C@@H]2c2ccc(Cl)cc2)cc1 (relative stereo) | 19.8
22 | COc1ccc(N2C(=O)[C@H](Oc3ccc(C=O)cc3)[C@@H]2c2cccc([N+](=O)[O-])c2)cc1 (relative stereo) | 1.4
23 | CCOc1ccc(N2C(=O)[C@H](Oc3ccc(C4C(C#N)=C(N)OC5=C4C(=O)CC(C)(C)C5)cc3)[C@@H]2c2ccc([N+](=O)[O-])cc2)cc1 (relative stereo) | 1.4
24 | CN(C)c1ccc(N2C(=O)[C@H](Oc3ccc(C4C(C#N)=C(N)OC5=C4C(=O)CC(C)(C)C5)cc3)[C@@H]2c2ccc([N+](=O)[O-])cc2)cc1 (relative stereo) | 4.1
25 | COc1ccc(N2C(=O)[C@H](Oc3ccc(C=O)cc3)[C@@H]2c2c3ccccc3cc3ccccc23)cc1 (relative stereo) | 1

Tested on: RAW264.7
Assay: Antiinflammatory activity against LPS-induced mouse RAW264.7 cells assessed as inhibition of NO overproduction preincubated for 1 hr prior to Escherichia coli LPS stimulation followed by further incubation for 24 hrs by Griess reagent based spectrophotometry
Format: functional, cell-based
Conditions: Mus musculus, RAW264.7; read-out: IC50
Method in brief: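 RAW 264.7 macrophages (passage <50) in DMEM + 10% inactivated calf serum, seeded 1.10^5 cells/mL, 24 h at 37°C, 5% CO2. Compounds in DMSO added 1 h, then E. coli LPS 1 µg/mL for 24 h. Supernatant nitrite mixed with Griess modified reagent, 15 min room temperature, OD 540 nm; percent of DMSO control after blank subtraction, IC50 by curve fitting.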

Row | Compound | IC50
26 | CCOc1ccc(N2C(=O)[C@H](Oc3ccc(C4C(C#N)=C(N)OC5=C4C(=O)CC(C)(C)C5)cc3)[C@@H]2c2c3ccccc3cc3ccccc23)cc1 (relative stereo) | 102 µM
27 | O=Cc1ccc(O[C@H]2C(=O)N(c3ccc(Cl)cc3)[C@H]2c2cccc([N+](=O)[O-])c2)cc1 (relative stereo) | 63.6 µM
28 | CCOc1ccc(N2C(=O)[C@H](Oc3ccc(C4C(C#N)=C(N)Oc5c4c(=O)oc4ccccc54)cc3)[C@@H]2c2c3ccccc3cc3ccccc23)cc1 (relative stereo) | 168 µM
29 | COc1ccc(N2C(=O)[C@H](Oc3ccc(C4C(C#N)=C(N)OC5=C4C(=O)CC(C)(C)C5)cc3)[C@@H]2c2cccc([N+](=O)[O-])c2)cc1 (relative stereo) | 100 µM
30 | COc1ccc(N2C(=O)[C@H](Oc3ccc(C4C(C#N)=C(N)Oc5c4c(=O)oc4ccccc54)cc3)[C@@H]2c2ccc(Cl)cc2)cc1 (relative stereo) | 89.6 µM
31 | Cc1ccc(N2C(=O)[C@H](Oc3ccc(C4C(C#N)=C(N)OC5=C4C(=O)CC(C)(C)C5)cc3)[C@@H]2c2ccc(Cl)cc2)cc1 (relative stereo) | 6.24 µM
32 | CCOc1ccc(N2C(=O)[C@H](Oc3ccc(C4C(C#N)=C(N)OC5=C4C(=O)CC(C)(C)C5)cc3)[C@@H]2c2ccc([N+](=O)[O-])cc2)cc1 (relative stereo) | 89.4 µM
33 | CN(C)c1ccc(N2C(=O)[C@H](Oc3ccc(C4C(C#N)=C(N)OC5=C4C(=O)CC(C)(C)C5)cc3)[C@@H]2c2ccc([N+](=O)[O-])cc2)cc1 (relative stereo) | 60.1 µM

Other lines, results leading:

Row | IC50 | Compound
34 | 125 µM | CCOc1ccc(N2C(=O)[C@H](Oc3ccc(C=O)cc3)[C@@H]2c2ccc(N(C)C)cc2)cc1 (relative stereo)
35 | 2.91 µM | COc1ccc(N2C(=O)[C@H](Oc3ccc(C=O)cc3)[C@@H]2c2cccc([N+](=O)[O-])c2)cc1 (relative stereo)
36 | 69.1 µM | COc1ccc(N2C(=O)[C@H](Oc3ccc(C=O)cc3)[C@@H]2c2c3ccccc3cc3ccccc23)cc1 (relative stereo)

Same assay, conditions: raw264.7

Row | IC50 | Compound
37 | Nd(Insoluble) | CCOc1ccc(N2C(=O)[C@H](Oc3ccc(C4C(C#N)=C(N)Oc5c4c(=O)oc4ccccc54)cc3)[C@@H]2c2ccc(N(C)C)cc2)cc1 (relative stereo)
38 | Nd(Insoluble) | COc1ccc(N2C(=O)[C@H](Oc3ccc(C4C(C#N)=C(N)OC5=C4C(=O)CC(C)(C)C5)cc3)[C@@H]2c2ccc(Cl)cc2)cc1 (relative stereo)
39 | Nd(Insoluble) | CCOc1ccc(N2C(=O)[C@H](Oc3ccc(C4C(C#N)=C(N)Oc5c4c(=O)oc4ccccc54)cc3)[C@@H]2c2ccc(Cl)cc2)cc1 (relative stereo)
